Experimental findings from ChEMBL document CHEMBL1144120, “In vitro evaluation of antifungal properties of phenylpropanoids and related compounds acting against dermatophytes” (1999) are described below.

Assay [1] concerns Trichophyton mentagrophytes. The assay can be described thus: Antifungal activity against Trichophyton mentagrophytes ATCC 9972 up to 50 ug/mL by agar dilution method. It counts as functional, organism-based. In short, it runs like this:
(§1)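 Dermatophytes were tested by agar dilution on Sabouraud chloramphenicol agar in 96-well plates. DMSO stock solutions were serially two-fold diluted into the medium to give final concentrations of 0.10–50 µg/mL, with DMSO not exceeding 2%. Each well received 5 µL of spore suspension.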
A general note: In agar dilution the substance is mixed into plates at graded concentrations.

For assay [2], the system named is Trichophyton rubrum. The assay can be described thus: Antifungal activity against Trichophyton rubrum C 113 up to 50 ug/mL by agar dilution method. It counts as functional, organism-based. In short, it runs like this:
as §1

Assay [3] concerns Epidermophyton floccosum. The assay can be described thus: Antifungal activity against Epidermophyton floccosum C 114 up to 50 ug/mL by agar dilution method. It counts as functional, organism-based. An outline of the steps:
as §1

For assay [4], the system named is Nannizzia gypsea. The assay is described as follows: Antifungal activity against Microsporum gypseum C 115 by agar dilution method. It counts as functional. An outline of the steps: as §1
For assay [5], the system named is Trichophyton mentagrophytes. The assay can be described thus: Antifungal activity against Trichophyton mentagrophytes ATCC by agar dilution method. It counts as functional. In short, it runs like this: as §1
Assay [6] relates to Trichophyton rubrum. The assay is described as follows: Antifungal activity against Trichophyton rubrum C 113 by agar dilution method. It counts as functional. An outline of the steps: as §1
For assay [7], the system named is Epidermophyton floccosum. The assay can be described thus: Antifungal activity against Epidermophyton floccosum C 114 by agar dilution method. It is filed as functional. An outline of the steps:
as §1

For the next assay, the system named is Candida albicans. The assay is described as follows: Antifungal activity against Candida albicans ATCC 10231 by agar dilution method. It counts as functional, organism-based. An outline of the steps: (§2)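 Sabouraud chloramphenicol agar dilution in 96-well plates. Strains were grown on Sabouraud chloramphenicol agar slants for 48 h at 30 °C and suspended in sterile distilled water, adjusted to 10^6 viable cells/mL. DMSO stocks were serially two-fold diluted into the agar to give 0.10–50 µg/mL, with DMSO ≤2% final. 5 µL inoculum per well; incubated 24, 48 or 72 h at 30 °C per control growth; MIC recorded.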

The next assay has as its system Saccharomyces cerevisiae. The assay is described as follows: Antifungal activity against Saccharomyces cerevisiae ATCC 9763 by agar dilution method. It is filed as functional, organism-based. An outline of the steps:
as §2

The subject of another assay is Cryptococcus neoformans. The assay is described as follows: Antifungal activity against Cryptococcus neoformans ATCC 32264 by agar dilution method. It is filed as functional, organism-based. An outline of the steps: as §2
In the next assay the test system is Aspergillus flavus. The assay is described as follows: Antifungal activity against Aspergillus flavus ATCC 9170 by agar dilution method. It counts as functional, organism-based. An outline of the steps:
as §2

Another assay deals with Aspergillus fumigatus. The assay is described as follows: Antifungal activity against Aspergillus fumigatus ATCC 26934 by agar dilution method. It is filed as functional, organism-based. An outline of the steps:
as §2

In another assay the test system is Aspergillus niger. The assay is described as follows: Antifungal activity against Aspergillus niger ATCC 9029 by agar dilution method. It is filed as functional, organism-based. An outline of the steps: as §2
In assay [8] the test system is Microsporum canis. The assay is described as follows: Antifungal activity against Microsporum canis C 112 by agar dilution method. It is filed as functional. An outline of the steps:
as §1

The test system of assay [9] is Microsporum canis. The assay is described as follows: Antifungal activity against Microsporum canis C 112 up to 50 ug/mL by agar dilution method. It is filed as functional, organism-based. An outline of the steps: as §1
Assay [10] has as its system Nannizzia gypsea. The assay is described as follows: Antifungal activity against Microsporum gypseum C 115 up to 50 ug/mL by agar dilution method. It counts as functional, organism-based. In short, it runs like this: as §1

Values after ≈ are worked out from the molar mass of the structure shown. Active and inactive are the calls of the source.

As a reminder, the MIC is the smallest concentration in the dilution series that meets the test's criterion for growth inhibition. Regarding `CC(C)C(=O)c1ccc2ccccc2c1`, the outcome (in assay [1]; in the assay with Trichophyton rubrum [2]; with Epidermophyton floccosum [3]; in the assay with Candida albicans; with Saccharomyces cerevisiae; in the assay with Cryptococcus neoformans) was inactive. Besides, the result in the assay with Aspergillus flavus, in the assay with Aspergillus fumigatus, with Aspergillus niger, in the assay with Microsporum canis [9] and in the assay on Nannizzia gypsea [10] was inactive. For the same molecule, the MIC was 25 mg/L (≈ 126 µM) against Nannizzia gypsea [4]; 25 mg/L (≈ 126 µM) in [5]; more than 50 mg/L in the assay with Trichophyton rubrum [6]; 40 mg/L (≈ 202 µM) in the assay with Epidermophyton floccosum [7]; 40 mg/L (≈ 202 µM) against Microsporum canis [8].
As to `CC(C)(C)C(=O)c1ccccc1`, the result (in assay [1]; in the assay on Trichophyton rubrum [2]; with Epidermophyton floccosum [3]; in the assay on Candida albicans; in the assay with Saccharomyces cerevisiae; in the assay on Cryptococcus neoformans) was inactive. Also, the outcome in the assay on Aspergillus flavus, in the assay with Aspergillus fumigatus, with Aspergillus niger, with Microsporum canis [9] and in the assay with Nannizzia gypsea [10] was inactive. Moreover, the minimum inhibitory concentration (MIC) was more than 50 mg/L against Nannizzia gypsea [4]; more than 50 mg/L in assay [5]; more than 50 mg/L with Trichophyton rubrum [6]; 50 mg/L (≈ 308 µM) in the assay on Epidermophyton floccosum [7]; more than 50 mg/L against Microsporum canis [8].
Regarding `COc1ccc(C(=O)C(C)C)cc1OC`, the result (in [1]; in the assay on Trichophyton rubrum [2]; with Epidermophyton floccosum [3]; with Candida albicans; in the assay with Saccharomyces cerevisiae; in the assay with Cryptococcus neoformans) was inactive. Moreover, the result in the assay on Aspergillus flavus, in the assay with Aspergillus fumigatus, in the assay on Aspergillus niger, in the assay with Microsporum canis [9] and with Nannizzia gypsea [10] was inactive. The MIC is more than 50 mg/L with Nannizzia gypsea [4]; more than 50 mg/L in assay [5]; 50 mg/L (≈ 240 µM) against Trichophyton rubrum [6]; 50 mg/L (≈ 240 µM) in the assay on Epidermophyton floccosum [7]; more than 50 mg/L with Microsporum canis [8].
Consider `CC(Cl)C(=O)c1ccccc1` (configuration not stated), for which the outcome (in assay [1]; in the assay on Trichophyton rubrum [2]; with Epidermophyton floccosum [3]; with Candida albicans; in the assay with Saccharomyces cerevisiae; in the assay with Cryptococcus neoformans) was inactive. Moreover, the outcome in the assay on Aspergillus flavus, in the assay with Aspergillus fumigatus, in the assay on Aspergillus niger, in the assay on Microsporum canis [9] and in the assay on Nannizzia gypsea [10] was inactive. Further, the MIC is 20 mg/L (≈ 119 µM) in the assay with Nannizzia gypsea [4]; 10 mg/L (≈ 59.3 µM) in assay [5]; 12.5 mg/L (≈ 74.1 µM) in the assay with Trichophyton rubrum [6]; 15 mg/L (≈ 89 µM) in the assay on Epidermophyton floccosum [7]; 6.25 mg/L (≈ 37.1 µM) in the assay on Microsporum canis [8].
For the molecule `CCC(=O)c1cc(OC)c(OC)c(OC)c1`, the outcome (in assay [1]; in the assay on Trichophyton rubrum [2]; in the assay with Epidermophyton floccosum [3]; in the assay on Candida albicans; with Saccharomyces cerevisiae; in the assay with Cryptococcus neoformans) was inactive. In addition, the result in the assay with Aspergillus flavus, in the assay on Aspergillus fumigatus, with Aspergillus niger, with Microsporum canis [9] and in the assay with Nannizzia gypsea [10] was inactive. For the same molecule, the minimal inhibitory concentration (MIC) (against Nannizzia gypsea [4]; in [5]; against Trichophyton rubrum [6]; in the assay with Epidermophyton floccosum [7]; with Microsporum canis [8]) was more than 50 mg/L in each case.
Consider `C=CCc1cc(OC)c(OC)c(OC)c1`, for which the result (in assay [1]; in the assay on Trichophyton rubrum [2]; in the assay on Epidermophyton floccosum [3]; in the assay with Candida albicans; in the assay on Saccharomyces cerevisiae; in the assay on Cryptococcus neoformans) was inactive. In addition, the outcome in the assay with Aspergillus flavus, in the assay on Aspergillus fumigatus, in the assay with Aspergillus niger, in the assay with Microsporum canis [9] and with Nannizzia gypsea [10] was inactive. The MIC (with Nannizzia gypsea [4]; in assay [5]; in the assay with Trichophyton rubrum [6]; with Epidermophyton floccosum [7]; with Microsporum canis [8]) was more than 50 mg/L throughout.
In the case of `CC(Cl)C(=O)c1ccc2c(c1)OCO2` (configuration not stated), the outcome (in [1]; in the assay on Trichophyton rubrum [2]; in the assay on Epidermophyton floccosum [3]; in the assay with Candida albicans; in the assay with Saccharomyces cerevisiae; in the assay with Cryptococcus neoformans) was inactive. The outcome in the assay with Aspergillus flavus, with Aspergillus fumigatus, in the assay with Aspergillus niger, with Microsporum canis [9] and in the assay on Nannizzia gypsea [10] was inactive. For the same molecule, the minimum inhibitory concentration (MIC) was 12.5 mg/L (≈ 58.8 µM) against Nannizzia gypsea [4]; 25 mg/L (≈ 118 µM) in assay [5]; 10 mg/L (≈ 47 µM) in the assay on Trichophyton rubrum [6]; 6.25 mg/L (≈ 29.4 µM) in the assay on Epidermophyton floccosum [7]; 12.5 mg/L (≈ 58.8 µM) against Microsporum canis [8].
As to `CCC(O)c1ccc2ccccc2c1` (configuration not stated), the result (in assay [1]; in the assay with Trichophyton rubrum [2]; in the assay on Epidermophyton floccosum [3]; in the assay with Candida albicans; in the assay on Saccharomyces cerevisiae; with Cryptococcus neoformans) was inactive. Moreover, the outcome with Aspergillus flavus, in the assay with Aspergillus fumigatus, with Aspergillus niger, in the assay with Microsporum canis [9] and in the assay on Nannizzia gypsea [10] was inactive. The MIC against Nannizzia gypsea [4] came to 40 mg/L (≈ 215 µM); in [5], 25 mg/L (≈ 134 µM); in the assay on Trichophyton rubrum [6] it was 40 mg/L (≈ 215 µM); against Epidermophyton floccosum [7] it was 40 mg/L (≈ 215 µM); with Microsporum canis [8] it was 50 mg/L (≈ 268 µM).
As for `COc1cc(C(=O)C(C)Cl)cc(OC)c1OC` (configuration not stated), the result (in assay [1]; in the assay on Trichophyton rubrum [2]; with Epidermophyton floccosum [3]; in the assay with Candida albicans; in the assay with Saccharomyces cerevisiae; with Cryptococcus neoformans) was inactive. Moreover, the outcome with Aspergillus flavus, in the assay with Aspergillus fumigatus, in the assay with Aspergillus niger, with Microsporum canis [9] and in the assay on Nannizzia gypsea [10] was inactive. Also, the MIC turned out to be 12.5 mg/L (≈ 48.3 µM) in the assay on Nannizzia gypsea [4]; 15 mg/L (≈ 58 µM) in assay [5]; 10 mg/L (≈ 38.7 µM) with Trichophyton rubrum [6]; 0.5 mg/L (≈ 1.93 µM) in the assay on Epidermophyton floccosum [7]; 6.25 mg/L (≈ 24.2 µM) with Microsporum canis [8].
For the molecule `C=CCc1ccc(O)c(OC)c1` [EUGENOL], the result (in assay [1]; with Trichophyton rubrum [2]; in the assay on Epidermophyton floccosum [3]; in the assay on Candida albicans; in the assay with Saccharomyces cerevisiae; in the assay on Cryptococcus neoformans) was inactive. Moreover, the outcome in the assay on Aspergillus flavus, in the assay with Aspergillus fumigatus, in the assay with Aspergillus niger, with Microsporum canis [9] and with Nannizzia gypsea [10] was inactive. Besides, the MIC (in the assay with Nannizzia gypsea [4]; in assay [5]; in the assay on Trichophyton rubrum [6]; against Epidermophyton floccosum [7]; against Microsporum canis [8]) was more than 50 mg/L in each case.
With `CCC(O)c1ccc(OC)c(OC)c1` (configuration not stated), the result (in [1]; in the assay on Trichophyton rubrum [2]; with Epidermophyton floccosum [3]; with Candida albicans; in the assay on Saccharomyces cerevisiae; in the assay with Cryptococcus neoformans) was inactive. The outcome in the assay on Aspergillus flavus, with Aspergillus fumigatus, with Aspergillus niger, in the assay on Microsporum canis [9] and in the assay on Nannizzia gypsea [10] was inactive. In addition, the MIC was more than 50 mg/L against Nannizzia gypsea [4]; more than 50 mg/L in assay [5]; more than 50 mg/L against Trichophyton rubrum [6]; 50 mg/L (≈ 255 µM) with Epidermophyton floccosum [7]; more than 50 mg/L against Microsporum canis [8].
Consider `CCC(=O)c1ccc2c(c1)OCO2`, for which the outcome (in assay [1]; in the assay on Trichophyton rubrum [2]; with Epidermophyton floccosum [3]; in the assay on Candida albicans; in the assay on Saccharomyces cerevisiae; in the assay with Cryptococcus neoformans) was inactive. Moreover, the result with Aspergillus flavus, in the assay with Aspergillus fumigatus, in the assay with Aspergillus niger, in the assay with Microsporum canis [9] and in the assay on Nannizzia gypsea [10] was inactive. Also, the MIC against Nannizzia gypsea [4] was more than 50 mg/L; in [5], more than 50 mg/L; in the assay with Trichophyton rubrum [6], more than 50 mg/L; with Epidermophyton floccosum [7], 40 mg/L (≈ 224 µM); in the assay with Microsporum canis [8] it was more than 50 mg/L.
